Holding throughout (type): functional
For one assay, the species on record is Mus musculus. Nature of the assay: Analgesic activity in mice by phenyl quinone-induced writhing assay with respect to aspirin. The essentials: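 Phenylquinone-induced writhing in mice; potency expressed as ED50 with 95% confidence limits, relative to aspirin as reference; number of mice recorded per test.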
(In writhing tests, fewer writhes than in controls are read as antinociception.)

For assay [1], the system named is Rattus norvegicus. Kind of assay: Antiinflammatory activity was determined by inhibition of carrageenan-induced edema in rat paw with respect to phenylbutazone. The method, boiled down:
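Carrageenan-induced rat paw edema; potency expressed as ED30 relative to phenylbutazone as reference; number of rats recorded.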
A general note: Carrageenan injected into the paw causes an acute inflammation.

For assay [2], the species on record is Rattus norvegicus. Kind of assay: Antiinflammatory activity was determined by inhibition of adjuvant-induced arthritis in rats with respect to naproxen.
The species named for assay [3] is Rattus norvegicus. Nature of the assay: Antiinflammatory activity was determined by inhibition of cotton pellet granuloma in rats with respcet to Indomethacin.
Assay [4] is filed under the species Rattus norvegicus. Kind of assay: Gastrointestinal erosive activity was determined by 7-day chronic assay in rats. The settings on record: 168 h, read-out: MED. The method, boiled down: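 Chronic 7-day gastrointestinal erosion assay in rats; read-out is the minimum dose producing erosion (MED).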
Assay [5] can be described thus: Ratio of MED GI erosion to ED30 for carrageenan rat paw was determined. The essentials:
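Therapeutic ratio calculated as the minimum erosive dose from the 7-day rat gastrointestinal erosion assay divided by the ED30 from the carrageenan rat paw edema assay.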

Assay [6] is filed under the species Rattus norvegicus. Nature of the assay: Antiinflammatory activity was determined to inhibit cotton pellet granuloma in rats with respcet to Indomethacin.
The species named for assay [7] is Rattus norvegicus. Kind of assay: Antiinflammatory activity was determined to inhibit adjuvant-induced arthritis in rats with respect to naproxen.
The species entered for assay [8] is Rattus norvegicus. Kind of assay: Antiinflammatory activity was determined by inhibition of cotton pellet granuloma in rats with respect to Indomethacin.

For the molecule `COc1ccc(C(=O)c2c(Cl)cc3n2CCC3C(=O)O)cc1` (stereo not given), the relative potency was determined as 201 in the assay listed under Mus musculus, 55 in the assay on Rattus norvegicus [1], 4 in the assay listed under Rattus norvegicus [2] and 0.7 in the assay listed under Rattus norvegicus [3]. In the assay filed under Rattus norvegicus [4], the minimal effective dose was around 1.3 mg/kg. In assay [5], the Therapeutic index was found to be 5.
On to `COCCCc1cc2n(c1C(=O)c1ccc(Cl)cc1)CCC2C(=O)O` (stereo not given), for which the relative potency in the assay listed under Mus musculus is at least 1.5; in the assay on Rattus norvegicus [1], 1.2.
In the assay filed under Mus musculus, `COCCc1cc2n(c1C(=O)c1ccccc1)CCC2C(=O)O` (stereo not given) yielded a relative potency of 7.6. The ED30 in the assay on Rattus norvegicus [1] is at most 0.3 mg/kg.
As to `COc1ccc2cc([C@H](C)C(=O)O)ccc2c1` [NAPROXEN], the relative potency in the assay listed under Mus musculus amounted to 7; with Rattus norvegicus [1], 11; in the assay filed under Rattus norvegicus [6], 0.2; in the assay filed under Rattus norvegicus [7] it was 1. The minimal effective dose in the assay listed under Rattus norvegicus [4] worked out at 30 mg/kg. Also, the Therapeutic index in assay [5] was 22.
On to `COc1ccc2c(c1)c(CC(=O)O)c(C)n2C(=O)c1ccc(Cl)cc1` [INDOMETHACIN], for which the relative potency in the assay listed under Mus musculus was found to be 60; in the assay on Rattus norvegicus [1], 16; in the assay filed under Rattus norvegicus [6] it was 1; in the assay filed under Rattus norvegicus [7], 7.
Turning to `CCc1cc2n(c1C(=O)c1ccccc1)CCC2C(=O)O` (stereo not given), the figures for the relative potency in the assay listed under Mus musculus and with Rattus norvegicus [1] were 108 and 26, respectively.
For the molecule `Cc1ccc(C(=O)c2c(Cl)cc3n2CCC3C(=O)O)cc1` (stereo not given), the relative potency stood at 158 in the assay filed under Mus musculus, 32 in the assay with Rattus norvegicus [1], 11 in the assay listed under Rattus norvegicus [2] and 0.2 in the assay listed under Rattus norvegicus [3]. Further, the minimal effective dose in the assay listed under Rattus norvegicus [4] stood at 5 mg/kg. Also, the Therapeutic index in assay [5] was 11.
As for `Cc1cc2n(c1C(=O)c1ccccc1)CCC2C(=O)O` (stereo not given), the relative potency amounted to 250 in the assay filed under Mus musculus, 43 in the assay on Rattus norvegicus [1], 1 in the assay listed under Rattus norvegicus [2] and 1 in the assay listed under Rattus norvegicus [8]. Moreover, the minimal effective dose in the assay listed under Rattus norvegicus [4] came out at 1.7 mg/kg. The Therapeutic index in assay [5] was determined as 5.
Regarding `CS(=O)(=O)c1ccc(C(=O)c2c(Cl)cc3n2CCC3C(=O)O)cc1` (stereo not given), the relative potency in the assay listed under Mus musculus is at most 0.8; in the assay on Rattus norvegicus [1], below 1.
The matching figures for `CSc1ccc(C(=O)c2c(Cl)cc3n2CCC3C(=O)O)cc1` (stereo not given): 100 and 68.
For the molecule `COCCc1cc2n(c1C(=O)c1ccc(F)cc1)CCC2C(=O)O` (stereo not given), the relative potency in the assay listed under Mus musculus stood at 1.1. In the assay with Rattus norvegicus [1], this molecule displayed an ED30 of at most 0.3 mg/kg.
For the molecule `CCc1cc2n(c1C(=O)c1ccc(F)cc1)CCC2C(=O)O` (stereo not given), the relative potency in the assay listed under Mus musculus is 121; with Rattus norvegicus [1], 46.
On the same counts, the results for `COCCCc1cc2n(c1C(=O)c1ccc(F)cc1)CCC2C(=O)O` (stereo not given) are around 1 and below 3.
On the same counts, the results for `C1CCC(NC2CCCCC2)CC1.Cc1cc2n(c1C(=O)c1ccccc1)CCC2(C)C(=O)O` (stereo not given) are 40 and below 7.
Consider `Cc1cc(CC(=O)O)n(C)c1C(=O)c1ccc(Cl)cc1` [ZOMEPIRAC], for which the relative potency in the assay listed under Mus musculus was found to be 36; with Rattus norvegicus [1], 26. For the same molecule, in assay [5], the Therapeutic index was 17.
Take `O=C(c1ccc(F)cc1)c1c(Br)cc2n1CCC2C(=O)O` (stereo not given): the relative potency in the assay filed under Mus musculus was 120; in the assay on Rattus norvegicus [1] it was 96.
Consider `O=C(c1ccccc1)c1c(Cl)cc2n1CCC2C(=O)O` (stereo not given), for which the relative potency in the assay filed under Mus musculus was 246; in the assay on Rattus norvegicus [1] it was 10; in the assay listed under Rattus norvegicus [2] it was below 8; in the assay listed under Rattus norvegicus [3], 0.6. Also, the minimal effective dose in the assay filed under Rattus norvegicus [4] was around 1.7 mg/kg. In addition, the Therapeutic index in assay [5] was determined as 1.
`COc1ccc(C(=O)c2c(C)cc3n2CCC3C(=O)O)cc1` (stereo not given): the relative potency in the assay listed under Mus musculus came out at 130; in the assay with Rattus norvegicus [1] it was 73.
As for `COCCc1cc2n(c1C(=O)c1ccc(Cl)cc1)CCC2C(=O)O` (stereo not given), the relative potency in the assay filed under Mus musculus stood at 5. The ED30 in the assay on Rattus norvegicus [1] is below 0.3 mg/kg.
As to `O=C(c1ccccc1)c1c(Br)cc2n1CCC2C(=O)O` (stereo not given), the relative potency in the assay listed under Mus musculus was 314; in the assay on Rattus norvegicus [1], 7.4.
On the same counts, the results for `COCCCc1cc2n(c1C(=O)c1ccccc1)CCC2C(=O)O` (stereo not given) are at most 3 and below 10.
On to `O=C(c1ccc(F)cc1)c1c(Cl)cc2n1CCC2C(=O)O` (stereo not given), for which the relative potency in the assay filed under Mus musculus is 151; with Rattus norvegicus [1], 139; in the assay filed under Rattus norvegicus [2], 13; in the assay listed under Rattus norvegicus [3] it was 1. In the assay listed under Rattus norvegicus [4], the minimal effective dose is around 0.3 mg/kg. The Therapeutic index in [5] is 3.
On to `O=C(c1ccc(Cl)cc1)c1c(Cl)cc2n1CCC2C(=O)O` (stereo not given), for which the relative potency in the assay filed under Mus musculus stood at 167; in the assay with Rattus norvegicus [1] it was 88; in the assay filed under Rattus norvegicus [2] it was 40; in the assay filed under Rattus norvegicus [3], 3. In the assay listed under Rattus norvegicus [4], the minimal effective dose was around 0.2 mg/kg. Moreover, in assay [5], the Therapeutic index came out at 1.
Regarding `Cc1cc2n(c1C(=O)c1ccc(F)cc1)CCC2C(=O)O` (stereo not given), the relative potency in the assay filed under Mus musculus was 302; in the assay on Rattus norvegicus [1] it was 103; in the assay listed under Rattus norvegicus [2], 3; in the assay listed under Rattus norvegicus [3] it was 1. The minimal effective dose in the assay filed under Rattus norvegicus [4] was determined as 1.2 mg/kg. For the same molecule, the Therapeutic index in assay [5] turned out to be 12.
For `Cc1cc2n(c1C(=O)c1ccc(Cl)cc1)CCC2C(=O)O` (stereo not given), the relative potency came out at 167 in the assay filed under Mus musculus, 122 in the assay on Rattus norvegicus [1], 3.5 in the assay filed under Rattus norvegicus [2] and 2 in the assay listed under Rattus norvegicus [3]. Also, in the assay listed under Rattus norvegicus [4], the minimal effective dose was 0.6 mg/kg. Moreover, the Therapeutic index in assay [5] stood at 5.
`Cc1ccc(C(=O)c2c(C)cc3n2CCC3C(=O)O)cc1` (stereo not given): the relative potency in the assay listed under Mus musculus came to 250; with Rattus norvegicus [1] it was 43; in the assay listed under Rattus norvegicus [2], 3; in the assay listed under Rattus norvegicus [3], 0.7. Also, the minimal effective dose in the assay filed under Rattus norvegicus [4] was 2.5 mg/kg. Further, the Therapeutic index in assay [5] stood at 7.
